Experiments:
[1] = system: cytochrome c release from MEF mitochondria; assay: in vitro cytochrome c release assay; assay type: cell-based, mouse; settings: 5 μM ABT-737, 30°C, 1 h
MEFs [2] = assay: short-term killing assay with ABT-737; assay type: cell-based, mouse
How it was run: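 Constructs in pMIG (MSCV-IRES-GFP) were packaged in transiently transfected ecotropic Phoenix cells. Filtered supernatants were spin-inoculated onto FDC-P1 cells or SV40 large T-immortalized MEFs. ABT-737 was added immediately after spin inoculation. Viability was the fraction of GFP+ cells excluding 5 μg/ml PI, read by flow cytometry 30 h or at indicated times after transduction. MEF dose-response used stably infected lines given 0–10 μM ABT-737 for 24 h.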

primary thymocytes = assay: ionomycin-induced killing, cell viability; assay type: cell-based, mouse; settings: 1 μg/ml ionomycin
How it was run: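 Thymocytes came from bim+/+ or bim−/− mice. They were treated with 1 μg/ml ionomycin for 0–24 h. Viability was scored by flow cytometry as propidium iodide-excluding cells. Values are means ± SD of three experiments.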

[3] = system: Mcl-1 in primary thymocytes; assay: Mcl-1 levels by Western blotting after ionomycin; assay type: cell-based, mouse; settings: with 50 μM qVD-OPH
How it was run: (§1)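 Cells were cultured with 50 μM qVD-OPH to block caspase cleavage of Mcl-1. For 2, MCF-7 cells were given 1.5 μM thapsigargin for up to 48 h. For 1, primary bim+/+ mouse thymocytes were given 1 μg/ml ionomycin. Cells were lysed in 1% (vol/vol) Triton X-100 buffer. Western blots were probed with rat monoclonal anti-Mcl-1 (19C4-15) and anti-Bim, then reprobed for HSP70 as loading control.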

Mcl-1 in MCF-7 cells = assay: Mcl-1 levels by Western blotting after thapsigargin; assay type: cell-based; settings: up to 48 h, with 50 μM qVD-OPH
How it was run: as §1

MCF-7 cells = assay: thapsigargin-induced apoptosis, cell viability; assay type: cell-based; settings: 1.5 μM thapsigargin, 0–48 h
How it was run: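 Wild-type MCF-7 cells and a subclone stably expressing Bim shRNA were treated with 1.5 μM thapsigargin for 0–48 h. Survival was measured by flow cytometry as propidium iodide exclusion. Values are means ± SD of three experiments.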

MEFs [4] = assay: long-term tolerance assay; assay type: cell-based, mouse; settings: wild-type MEFs; retroviral expression linked to GFP through IRES; ∼40 d
How it was run: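 SV40-immortalized MEF lines stably expressing BH3-only constructs from pMIG (GFP via IRES) were grown without selection. They were harvested every 3 or 4 d over 38 d. At each time point, flow cytometry measured the proportion of GFP+ cells that excluded propidium iodide.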

CN(C)CC[C@H](CSc1ccccc1)Nc1ccc(S(=O)(=O)NC(=O)c2ccc(N3CCN(Cc4ccccc4-c4ccc(Cl)cc4)CC3)cc2)cc1[N+](=O)[O-] [ABT-737]
cytochrome c release ([1]; mitochondria from BimS2A-expressing cells): significant release | cytochrome c release ([1]; mitochondria from BimS4E-expressing cells): No cytochrome c release | time to maximal cell death (MEFs [2]; 1 μM ABT-737, MEFs expressing BimS2A, Noxa or BimSNoxaBH3): 4 to 6 h | killing of MEFs lacking Bim and Bid (MEFs [2]; ABT-737 with BimS2A expression): able to synergize and kill | killing of bax−/− and bak−/− MEFs (MEFs [2]; BimS2A/ABT-737 combination): able to kill | viability of MEFs expressing Mcl-1–selective BH3-only proteins (MEFs [2]; MEFs expressing BimS2A, BimSNoxaBH3 or Noxa, 24 h, 0–10 μM ABT-737): efficiently kill cells

C[C@H](CCC(=O)O)C[C@H](C)C[C@H](C)C(=O)/C=C(\O)[C@H](C)C[C@H](C)C/C=C/[C@@H](C)[C@@H](O)[C@@H](C)[C@@H](O)C[C@@H]1CC[C@@](C)([C@H]2CC[C@@](C)([C@@H](C)O)O2)O1 [ionomycin]
killing of Bim-deficient thymocytes (primary thymocytes; 0–24 h): attenuates | death of wild-type thymocytes (primary thymocytes; 0–24 h, three experiments): significant death | Mcl-1 levels after treatment [3]: did not significantly change

CC(C)[C@H](NC(=O)c1ccc2ccccc2n1)C(=O)N[C@@H](CC(=O)O)C(=O)COc1c(F)cccc1F [qVD-OPH]
effect on killing induced by ionomycin (primary thymocytes; 50 μM qVD-OPH, thymocytes): significantly reduced the killing

C/C=C(/C)C(=O)O[C@H]1C(C)=C2[C@H]([C@@H]1OC(=O)CCCCCCC)[C@@](C)(OC(C)=O)C[C@H](OC(=O)CCC)[C@@]1(O)[C@H]2OC(=O)[C@@]1(C)O [thapsigargin]
Mcl-1 levels over levels in untreated cells (Mcl-1 in MCF-7 cells): up to twofold | cell death of MCF-7 cells expressing Bim shRNA (MCF-7 cells): relatively insensitive | cell death of wild-type MCF-7 cells (MCF-7 cells; three experiments): Significant cell death

B1: BimS2A: full-length BimS containing the L62A/F69A mutations, retrovirally expressed (protein)
chain: MAKQPSDVSSECDREGRQLQPAERPPQLRPGAPTSLQTEPQASMRQAEPADMRPEIWIAQEARRIGDEANAYYARRVFLNNYQAAEDHPRMVILRLLRYIVRLVWRMH
modifications: left off: HA, end not stated, kept
viable cells that remained GFP+ve (MEFs [4]): progressive loss

B2: Bad: BH3-only protein targeting Bcl-xL, Bcl-w and Bcl-2, retrovirally expressed (protein, UniProt Q61337 1-204, looked up)
Bcl2-associated agonist of …: MGTPKQPSLAPAHALGLRKSDPGIRSLGSDAGGRRWRPAAQSMFQIPEFEPSEQEDASATDRGLGPSLTEDQPGPYLAPGLLGSNIHQQGRAATNSHHGGAGAMETRSRHSSYPAGTEEDEGMEEELSPFRGRSRSAPPNLWAAQRYGRELRRMSDEFEGSFKGLPRPKSAGTATQMRQSAGWTRIIQSWWDRNLGKGGSTPSQ
viable cells that remained GFP+ve (MEFs [4]): > 80%

B3: Noxa: BH3-only protein preferentially binding Mcl-1, retrovirally expressed (protein, UniProt Q9JM54 1-103, looked up)
Phorbol-12-myristate-13-acetat …: MPGRKARRNAPVNPTRAELPPEFAAQLRKIGDKVYCTWSAPDITVVLAQMPGKSQKSRMRSPSPTRVPADLKDECAQLRRIGDKVNLRQKLLNLISKLFNLVT
viable cells that remained GFP+ve (MEFs [4]): progressive loss

From PMC2213596 (The Journal of Cell Biology, 2008)
